Laboratory results taken from ChEMBL document CHEMBL1926623, “Modification of olivomycin A at the side chain of the aglycon yields the derivative with perspective antitumor characteristics” (Bioorg Med Chem, 2011).

Columns and labels:
HCT-116 = assay: Antiproliferative activity against human HCT116 cells after 72 hrs by MTT assay; format: functional, cell-based
In short: (§1)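 Cells from ATCC grown in DMEM or RPMI-1640 with 5% FCS, 2 mM L-glutamine, and penicillin/streptomycin at 37 °C, 5% CO2. 5 × 10³ log-phase cells per well were exposed to serial dilutions (from 10 mM DMSO stocks; 0.1% DMSO vehicle control), each dose in duplicate, for 72 h. MTT was added for 2 h and absorbance read at 540 nm. IC50 is the 50% viability inhibition versus vehicle. Mean ± SD of 4–5 independent experiments.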

K562 = assay: Antiproliferative activity against human K562 cells after 72 hrs by MTT assay; format: functional, cell-based; in short: as §1
[1] = Toxicity in mouse P388 cells xenografted B6D2F1 mouse assessed as mortality at 4 mg/kg, ip administered daily for 5 days; format: organism-based; parameters: dose 4 mg/kg, route intraperitoneal; details: in vivo, read-out: Activity
In short: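 B6D2F1 mice, 10 per group, were inoculated ip with 10^6 P388 cells on day 0. Drug in 0.1% DMSO, diluted in saline, was given daily for 5 days. Physical condition, body weight, behaviour, nutrition and hair cover were monitored daily. Mortality was scored as drug-related toxicity deaths.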

P388 [2] = assay: Antitumor activity against mouse P388 cells xenografted in B6D2F1 mouse assessed as increase in lifespan at 2 mg/kg, ip administered daily for 5 days relative to untreated control; format: functional; details: route intraperitoneal
In short: (§2)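 Each group of 10 B6D2F1 mice received 10^6 P388 lymphoma cells ip on day 0. Drug was dissolved in 0.1% DMSO, diluted with saline and given once daily for 5 days; controls were untreated. ILS (%) = (Dt−Dc)/Dc × 100, where Dt and Dc are mean survival times in days for treated and control groups.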

B16 [3] = assay: Antitumor activity against mouse B16 cells xenografted in B6D2F1 mouse assessed as tumor growth inhibition at 2 mg/kg, iv administered on days 1,4,7,10 and 13 measured 28 days post tumor challenge; format: functional; details: B16, 672 h, read-out: GI
In short: (§3)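 B6D2F1 mice, 10 per group, received 10⁶ B16 melanoma cells s.c. into the right flank on day 0. Compound diluted in saline was given iv on days 1, 4, 7, 10, 13 (5 injections) or days 1–22 every third day (8 injections). Controls were left untreated, and mice were sacrificed by day 28. ITG% = (Mc−Mt)/Mc × 100, using calculated tumor weight (a×b×c)/2.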

P388 [4] = assay: Antitumor activity against mouse P388 cells xenografted in B6D2F1 mouse assessed as increase in lifespan at 1 mg/kg, ip administered daily for 5 days relative to untreated control; format: functional; details: route intraperitoneal; in short: as §2
B16 [5] = assay: Antitumor activity against mouse B16 cells xenografted in B6D2F1 mouse assessed as tumor growth inhibition at 2 mg/kg, iv administered on days 1,4,7,10,13,16,19 and 22 measured 28 days post tumor challenge; format: functional; details: B16, 672 h, read-out: GI; in short: as §3
Nucleic Acid [6] = assay: Binding affinity to Salmon sperm DNA assessed as increase in fluorescence at 1.34 uM by spectrophotometry; details: Salmonidae
Nucleic Acid [7] = assay: Binding affinity to Salmon sperm DNA assessed as increase in fluorescence at 1.34 uM by spectrophotometry; format: nucleic-acid assay; details: Salmonidae
Nucleic Acid [8] = assay: Binding affinity to Salmon sperm DNA at 1.34 uM by Scatchard plot analysis; format: nucleic-acid assay; details: Salmonidae

| Compound | IC50 (HCT-116) [nM] | IC50 (K562) [nM] | further results |
| --- | --- | --- | --- |
| CNC(=O)[C@@H](OC)[C@@H]1Cc2cc3cc(O[C@H]4C[C@@H](O[C@@H]5C[C@@H](O)[C@H](OC)[C@@H](C)O5)[C@H](OC(C)=O)[C@@H](C)O4)cc(O)c3c(O)c2C(=O)[C@H]1O[C@H]1C[C@H](O[C@H]2C[C@H](O[C@H]3C[C@@](C)(O)[C@@H](OC(=O)C(C)C)[C@H](C)O3)[C@H](O)[C@@H](C)O2)[C@H](O)[C@@H](C)O1 | 120 | – | – |
| COC(=O)[C@H](C)NC(=O)[C@@H](OC)[C@@H]1Cc2cc3cc(O[C@H]4C[C@@H](O[C@@H]5C[C@@H](O)[C@H](OC)[C@@H](C)O5)[C@H](OC(C)=O)[C@@H](C)O4)cc(O)c3c(O)c2C(=O)[C@H]1O[C@H]1C[C@H](O[C@H]2C[C@H](O[C@H]3C[C@@](C)(O)[C@@H](OC(=O)C(C)C)[C@H](C)O3)[C@H](O)[C@@H](C)O2)[C@H](O)[C@@H](C)O1 | 20 | 63 | – |
| CO[C@H]1[C@H](O)C[C@@H](O[C@@H]2C[C@H](Oc3cc(O)c4c(O)c5c(cc4c3)C[C@@H]([C@H](OC)C(=O)NCCN(C)C)[C@H](O[C@H]3C[C@H](O[C@H]4C[C@H](O[C@H]6C[C@@](C)(O)[C@@H](OC(=O)C(C)C)[C@H](C)O6)[C@H](O)[C@@H](C)O4)[C@H](O)[C@@H](C)O3)C5=O)O[C@H](C)[C@H]2OC(C)=O)O[C@@H]1C | 20 | 47 | – |
| CO[C@H]1[C@H](O)C[C@@H](O[C@@H]2C[C@H](Oc3cc(O)c4c(O)c5c(cc4c3)C[C@@H]([C@H](OC)C(=O)[C@@H](O)[C@@H](C)O)[C@H](O[C@H]3C[C@H](O[C@H]4C[C@H](O[C@H]6C[C@@](C)(O)[C@@H](OC(=O)C(C)C)[C@H](C)O6)[C@H](O)[C@@H](C)O4)[C@H](O)[C@@H](C)O3)C5=O)O[C@H](C)[C@H]2OC(C)=O)O[C@@H]1C [OLIVOMYCIN A] | 20 | 50 | mortality at 120 h [1]: 87%; Activity (P388 [2]): 35%; inhibition in vivo at 2 mg/kg (B16 [3]): 48%; Activity (P388 [4]): 24%; inhibition in vivo at 2 mg/kg (B16 [5]): 45% |
| CO[C@H]1[C@H](O)C[C@@H](O[C@@H]2C[C@H](Oc3cc(O)c4c(O)c5c(cc4c3)C[C@@H]([C@H](OC)C(=O)N[C@@H]3[C@@H](O)[C@@H](O)[C@@H](CO)O[C@H]3O)[C@H](O[C@H]3C[C@H](O[C@H]4C[C@H](O[C@H]6C[C@@](C)(O)[C@@H](OC(=O)C(C)C)[C@H](C)O6)[C@H](O)[C@@H](C)O4)[C@H](O)[C@@H](C)O3)C5=O)O[C@H](C)[C@H]2OC(C)=O)O[C@@H]1C | > 12500 | 2390 | – |
| CO[C@H]1[C@H](O)C[C@@H](O[C@@H]2C[C@H](Oc3cc(O)c4c(O)c5c(cc4c3)C[C@@H]([C@H](OC)C(=O)NCCCO)[C@H](O[C@H]3C[C@H](O[C@H]4C[C@H](O[C@H]6C[C@@](C)(O)[C@@H](OC(=O)C(C)C)[C@H](C)O6)[C@H](O)[C@@H](C)O4)[C@H](O)[C@@H](C)O3)C5=O)O[C@H](C)[C@H]2OC(C)=O)O[C@@H]1C | 156 | – | – |
| CO[C@H]1[C@H](O)C[C@@H](O[C@@H]2C[C@H](Oc3cc(O)c4c(O)c5c(cc4c3)C[C@@H]([C@H](OC)C(=O)NC3C4CC6CC(C4)CC3C6)[C@H](O[C@H]3C[C@H](O[C@H]4C[C@H](O[C@H]6C[C@@](C)(O)[C@@H](OC(=O)C(C)C)[C@H](C)O6)[C@H](O)[C@@H](C)O4)[C@H](O)[C@@H](C)O3)C5=O)O[C@H](C)[C@H]2OC(C)=O)O[C@@H]1C (some centres undefined) | 180 | – | – |
| CO[C@H]1[C@H](O)C[C@@H](O[C@@H]2C[C@H](Oc3cc(O)c4c(O)c5c(cc4c3)C[C@@H]([C@H](OC)C(N)=O)[C@H](O[C@H]3C[C@H](O[C@H]4C[C@H](O[C@H]6C[C@@](C)(O)[C@@H](OC(=O)C(C)C)[C@H](C)O6)[C@H](O)[C@@H](C)O4)[C@H](O)[C@@H](C)O3)C5=O)O[C@H](C)[C@H]2OC(C)=O)O[C@@H]1C | 100 | – | – |
| CO[C@H]1[C@H](O)C[C@@H](O[C@@H]2C[C@H](Oc3cc(O)c4c(O)c5c(cc4c3)C[C@@H]([C@H](OC)C(=O)O)[C@H](O[C@H]3C[C@H](O[C@H]4C[C@H](O[C@H]6C[C@@](C)(O)[C@@H](OC(=O)C(C)C)[C@H](C)O6)[C@H](O)[C@@H](C)O4)[C@H](O)[C@@H](C)O3)C5=O)O[C@H](C)[C@H]2OC(C)=O)O[C@@H]1C [OLIVOMYCIN SA] | 2000 | 2200 | Activity (Nucleic Acid [6]): Dose-dependent effect; Activity (Nucleic Acid [7]): Dose-dependent effect; K (Nucleic Acid [8]): 2.1 ×10⁴ /M |
| CO[C@H]1[C@H](O)C[C@@H](O[C@@H]2C[C@H](Oc3cc(O)c4c(O)c5c(cc4c3)C[C@@H]([C@H](OC)C(=O)NCc3ccc(F)cc3)[C@H](O[C@H]3C[C@H](O[C@H]4C[C@H](O[C@H]6C[C@@](C)(O)[C@@H](OC(=O)C(C)C)[C@H](C)O6)[C@H](O)[C@@H](C)O4)[C@H](O)[C@@H](C)O3)C5=O)O[C@H](C)[C@H]2OC(C)=O)O[C@@H]1C | 278 | 148 | – |
